In ChEMBL document CHEMBL4513216, “Probing the Open Global Health Chemical Diversity Library for Multistage-Active Starting Points for Next-Generation Antimalarials” (ACS Infect Dis, 2020):

Assay: Toxicity liver stage against HepG2, at 10uM
Assay type: cell-based
Parameters: test concentration 10 uM, cell line HepG2-A16-CD81EGFP
Details: human, HepG2-A16-CD81EGFP cells; read-out: INHIBITION
Summary of the method: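 Uninfected HepG2-A16-CD81EGFP cells, 3 × 10^3 per well, 1536-well, plated on prespotted compound at 10 μM final, parasite-free screening media added to match infected plates; puromycin 10 μM positive, DMSO 0.5% negative; run in parallel with 48 h PbLuc assay at 37 °C, 5% CO2; viability by CellTiter-Glo luminescence, normalized to controls.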

Going from `Cc1ncccc1NC(=O)[C@H]1C[C@@H]2CCN(Cc3nccs3)C[C@@H]2O1` to `CN1CCO[C@@H]2CN(C(=O)c3ccc4ncccc4c3)CC[C@@H]2C1`, the cytotoxicity at 10 µM falls from 0.976% to -112%.

First: O=C(C1CCOC1)N1CCC2(CC1)Cc1ccccc1CNC2=O (stereo not given)
Second: O=C(c1ncccn1)N1CC[C@H]2OCC[C@@]2(COc2ccccn2)C1
The cytotoxicity at 10 µM of the first is higher: -113% for the first, -146% for the second.

Going from `COc1ccccc1N1CCN(C(=O)COc2c(C)occc2=O)CC1` to `O=C(COc1coc(CN2CCCCC2)cc1=O)c1ccccc1`, the cytotoxicity at 10 µM rises from -0.426% to 8.44%.

Compared with `CCNC(=O)N1C[C@@H](NC(C)=O)[C@H](c2ccc(C)o2)C1`, `CCNC(=O)NCc1ccc(CN2CCCC(C)C2)cc1` (stereo not given) is higher in cytotoxicity at 10 µM: -8.82% for the first, -5.03% for the second.

Going from `O=C(N1CCCC1)N1C[C@@H]2CN(Cc3ccoc3)CCO[C@@H]2C1` to `Cn1cc(N2CCC3(CCCN(Cc4ccoc4)C3)C2=O)cn1` (stereo not given), the cytotoxicity at 10 µM falls from -76.7% to -77%.

First: CCC(NC(=O)NCc1cccc(N(C)C)n1)c1nccs1 (stereo not given)
Second: CCn1c(CNC(=O)Nc2nc(C)c(C)o2)nc2ccccc21
The cytotoxicity at 10 µM of the first is higher: 23.3% for the first, -5.3% for the second.

Going from `NC(=O)CCC(=O)N1CCc2[nH]nc(-c3ccc4c(c3)OCO4)c2C1` to `O=C(c1ccsc1)N1CCc2onc(COc3ccccn3)c2C1`, the cytotoxicity at 10 µM rises from -142% to 6.43%.

Going from `Cc1ccc(C(=O)N(C)S(C)(=O)=O)cc1Cl` to `CCN(C)Cc1n[nH]c(=O)n1-c1cc(F)ccc1C`, the cytotoxicity at 10 µM rises from -46.5% to 11.4%.

Going from `O=C(NCC1CN(c2ncccn2)Cc2nccn2C1)c1cccnc1` (stereo not given) to `N#Cc1ccc(CNC(=O)NC2CCN(c3ncccn3)CC2)cc1`, the cytotoxicity at 10 µM rises from -143% to 11.3%.

Compared with `CCCN1CCN(C(=O)c2cccc(C)n2)[C@H]2CS(=O)(=O)C[C@H]21`, `CCCN1CCC=C(C2c3nc[nH]c3CCN2C(=O)c2ccco2)C1` (stereo not given) is lower in cytotoxicity at 10 µM: 2.13% for the first, 1.33% for the second.

First: O=C(Nc1ccc(CN2CCOCC2)cc1)c1nccn2ccnc12
Second: O=C(CCCc1ccccn1)Nc1cccc(N2CCCNC2=O)c1
The cytotoxicity at 10 µM of the first is lower: -8.3% for the first, 1.94% for the second.

Going from `COCCc1noc(CN(C)C(=O)C(C)N2CCc3ccccc3C2)n1` (stereo not given) to `COc1ccc(N2CCN(Cc3noc(CC(C)C)n3)C(C)C2=O)cc1` (stereo not given), the cytotoxicity at 10 µM rises from -0.262% to 4.11%.

Going from `Cc1ccc(CN2CCOCC3(CCN(Cc4cccs4)C3)C2)o1` (stereo not given) to `CC(C)CN1CCC2(C1)CN(c1ncccn1)C2`, the cytotoxicity at 10 µM rises from -5.61% to 4.73%.

Going from `CCc1nc(C)c(C2CC(=O)Nc3c2c(-c2ccccn2)nn3C)[nH]1` (stereo not given) to `CN1CCc2c(C#N)c(NCc3ccncc3)n3cnnc3c2C1`, the cytotoxicity at 10 µM rises from -6.37% to 10.8%.

Compared with `COC(=O)c1cc(C2CC2)nc2c(Cl)cnn12`, `COCC(=O)N1CCCC(c2cccc(-n3ccnc3)n2)C1` (stereo not given) is lower in cytotoxicity at 10 µM: 14.7% for the first, -9.69% for the second.

Going from `O=C(NC1CCCCC1)c1c(F)cccc1F` to `Cc1cccc(C)c1OCCNC(=O)C[S+]([O-])C1CCCC1` (stereo not given), the cytotoxicity at 10 µM falls from 3.32% to -136%.

Compared with `Nc1ncc(-c2ccc(F)cc2)c(C2CCCNC2)n1` (stereo not given), `Cc1cc(=O)n(CC(=O)NCC2CCCO2)c(-c2ccc(F)cc2)n1` (stereo not given) is lower in cytotoxicity at 10 µM: 0.109% for the first, -10.8% for the second.

First: CCOC(C)c1nc(CN2CCN(c3nccc(C)n3)CC2)cs1 (stereo not given)
Second: CC(O)CN1CCN(Cc2csc(-c3ncccn3)n2)CC1 (stereo not given)
The cytotoxicity at 10 µM of the first is lower: -8.89% for the first, 5.4% for the second.

First: Cc1noc(C)c1CN1C[C@@H]2COC[C@H](C(=O)N3CCOCC3)[C@@H]2C1
Second: CNC(=O)[C@@H]1CCO[C@@H]2CCN(C3CCOCC3)C[C@@H]21
The cytotoxicity at 10 µM of the first is lower: -70% for the first, 6.67% for the second.

First: CC(C)COCCC(=O)NCc1cn2cc(Br)ccc2n1
Second: CCOCCOC(C)C(=O)Nc1ccc2ccn(CCN(C)C)c2c1 (stereo not given)
The cytotoxicity at 10 µM of the first is lower: 4.26% for the first, 10.1% for the second.

Compared with `COc1ccc(OC2CCN(Cc3ccn(C)c(=O)c3)CC2)cc1`, `COc1cccc(CNC(CN2CCN(C)CC2)c2ccccc2)c1` (stereo not given) is higher in cytotoxicity at 10 µM: -5.25% for the first, 12.5% for the second.

Going from `Cc1nc2n(n1)CC(NCc1nnc(C(C)(C)C)o1)CC2` (stereo not given) to `CCN1CCCN(c2ccc(-n3ccc(C)n3)nn2)CC1`, the cytotoxicity at 10 µM rises from -5.23% to -0.553%.

First: CC(O)CN1CCC(CNCc2ccccc2F)CC1 (stereo not given)
Second: CC(C)(C)C(O)CN1CCN(Cc2ccc(C#N)cc2)CC1 (stereo not given)
The cytotoxicity at 10 µM of the first is lower: -11.4% for the first, -8.88% for the second.

Compared with `Cc1cs/c(=N\C(=O)Cn2nc(N3CCOCC3)ccc2=O)[nH]1`, `Cc1cc(N2CCC(O)(C(=O)O)CC2)nc2ccccc12` is lower in cytotoxicity at 10 µM: -5.07% for the first, -41.5% for the second.

Going from `CN(C)[C@@H]1CN(Cc2ccc(O)cc2)C[C@H]1c1cn(C)c2ccccc12` to `O=C1CCC(=O)N1c1nn(Cc2c(F)cccc2Cl)cc1Cl`, the cytotoxicity at 10 µM falls from 2.39% to -11.3%.

Going from `CC(C)(C)C(=O)N1C[C@H](c2ccsc2)[C@H]2CN(C3CCCC3)CC[C@H]21` to `CC(C)S(=O)(=O)CC(=O)N1CCCC(n2ccnc2)C1` (stereo not given), the cytotoxicity at 10 µM rises from 2.33% to 10.2%.

Going from `Cc1noc(C)c1CC(=O)NCCc1cccs1` to `Cc1cc(C(=O)NC(C)CC(=O)c2ccco2)[nH]n1` (stereo not given), the cytotoxicity at 10 µM falls from -0.651% to -8.17%.

Compound `Cc1ccc(S(=O)(=O)N2C[C@@H]3CCN[C@@H]3C2)cc1` has a cytotoxicity at 10 µM of 2.94%.
